NR2E3 ag-1 – NR2E3 (human) agonism; Q9Y5X4; GST-NR2E3/biotin-RetCOR TR-FRET, 1536-well; inhibition of corepressor binding, % at 4.78 µM; 0.12% of 320,000 active;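 active means percent inhibition above the cutoff of mean plus 3 SD of all tested compounds, set per screening campaign, cut at about 20% in these data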;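 further: 0% = DMSO wells and 100% = biotin wells as full block of FRET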
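Material: NR2E3–RetCOR corepressor complex | Quantity: 1.35 nM GST-tagged NR2E3 final | Schedule: 5 h at 4 °C | Replication: Singlicate compound wells | Reagent: RetCOR corepressor, biotinylated, 7 nM | Controls: Biotin wells as high control, 0.6% DMSO wells as low control | Signal: TR-FRET, Eu(K)-anti-GST donor, streptavidin-D2 acceptor, ex 340, em 617/671 nm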
PG9 binder – PG9 antibody binding by small molecule; TR-FRET gp120-PG9 antibody binding; inhibition, % at 6.7 µM; 0.43% of 360,000 active; AID 624416; in the data active means inhibition above about 8.5%
Rev-erbA mod – modulates human Rev-erb alpha binding to DNA | P20393 | Rev-erbα–FITC-DNA binding, fluorescence polarization, 90 min | activity, % at 10 µM | 0.79% of 370,000 active;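 active means activity above about 14%, limit read from the data; passing the limit was not always enough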;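 further: 0% = DMSO wells with 35 nM protein and 100% = DMSO wells with 750 nM protein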
Target sequence (P20393 whole entry, looked up): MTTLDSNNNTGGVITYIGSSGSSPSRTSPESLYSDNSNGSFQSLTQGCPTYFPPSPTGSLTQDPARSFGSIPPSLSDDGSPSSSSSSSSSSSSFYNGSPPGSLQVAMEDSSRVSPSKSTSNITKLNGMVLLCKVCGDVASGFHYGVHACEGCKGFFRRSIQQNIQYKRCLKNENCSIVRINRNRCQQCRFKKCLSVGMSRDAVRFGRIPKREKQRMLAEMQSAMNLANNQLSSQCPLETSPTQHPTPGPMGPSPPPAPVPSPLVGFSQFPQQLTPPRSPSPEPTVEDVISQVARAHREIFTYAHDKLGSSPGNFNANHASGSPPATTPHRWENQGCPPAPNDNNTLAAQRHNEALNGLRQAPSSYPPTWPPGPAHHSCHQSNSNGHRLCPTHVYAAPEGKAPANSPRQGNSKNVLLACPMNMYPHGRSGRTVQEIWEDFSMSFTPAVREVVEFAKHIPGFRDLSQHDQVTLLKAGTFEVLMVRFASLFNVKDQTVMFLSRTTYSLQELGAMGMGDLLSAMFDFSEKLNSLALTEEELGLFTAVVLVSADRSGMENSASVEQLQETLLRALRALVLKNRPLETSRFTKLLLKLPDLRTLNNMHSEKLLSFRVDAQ
NR2E3 ag-2 – human photoreceptor-specific nuclear receptor agonism; AID 602229; CHO-S Gal4-NCOR/VP16-NR2E3 two-hybrid, luciferase; inhibition of corepressor binding, % at 3.98 µM; 0.35% of 360,000 active;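 active means inhibition above the mean of all tested compounds plus 3 SD, cut at about 70% in these data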;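 further: 0% = DMSO with NR2E3 transfected cells and 100% = cells lacking NR2E3 construct; higher means lower luciferase signal from less NR2E3 corepressor binding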
NR2E3 ag conf – NR2E3 agonism confirmed in two-hybrid assay; shares compounds with NR2E3 ag-2; CHO-S mammalian two-hybrid NR2E3-NCOR, luciferase luminescence; inhibition, % at 3.98 µM; 51% of 2,300 active; AID 624378;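 active means average inhibition above a cutoff equal to the mean inhibition of all tested compounds plus one SD, cut at about 70% in these data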;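 further: 0% = DMSO in NR2E3 cells and 100% = DMSO in cells lacking NR2E3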
GAL4-VP16 luc – GAL4-VP16 reporter inhibition in NR2E3 agonist counterscreen; shares compounds with NR2E3 ag-2; CHO-S GAL4-VP16 luciferase reporter, luminescence; inhibition, % at 3.98 µM; 29% of 2,300 active; AID 624379;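 active means mean inhibition above a cutoff equal to the average over all tested compounds plus one standard deviation, cut at about 70% in these data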;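 further: luciferase from a UAS reporter driven by GAL4-VP16 transactivation; 0% = DMSO with VP16-transfected cells and 100% = DMSO with cells lacking VP16; higher means less reporter light so more repression of VP16 activity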
Starred values were filed as active, the others as inactive; / = not tested or not shown. Only some compounds are listed: those with a hit (about 1.4% of all), similar ones and a draw of the others.

SMILES | NR2E3 ag-1 | PG9 binder | Rev-erbA mod | NR2E3 ag-2 | NR2E3 ag conf | GAL4-VP16 luc
O=C(O)C1C2c3ccccc3C(c3ccccc32)C1C(=O)Nc1ccccc1 (stereo not given) | -1 | 0 | -2 | 8 | / | /
CC1=CC2OC3CC4OC(=O)C=CC=CC(=O)OCCC(C)C(O)C(=O)OCC2(CC1O)C4(C)C31CO1 (stereo not given) | / | / | / | 99* | 100* | 99*
CCOC(=O)[C@]12Cc3cc(OC)ccc3[C@H]1N(C1CCCCC1)C(=O)c1cc(OC)ccc12 | / | 0 | 4 | -13 | / | /
C[C@@H]1C[C@@H]([C@H](O)CC2CC(=O)NC(=O)C2)C(=O)[C@@H](C)C1 | 3 | 2 | 1 | 102* | 100* | 95*
CCC(C)C(NC(=O)CCCNC(=O)CCC(=O)OC1O[C@H]2OC3(C)CC[C@H]4[C@H](C)CCC(C1C)C24OO3)C(=O)O (stereo not given in full) | 2 | -1 | -1 | 95* | 94* | 71*
Cc1ccc(-c2cc(C(F)F)n3ncc(C(=O)N4CCC5(CC4)OCCO5)c3n2)cc1 | 8 | -2 | -2 | 26 | / | /
CC(=O)N1c2ccccc2C(c2ccccc2)=NCC1C(=O)NCc1ccccc1 (stereo not given) | / | / | -3 | / | / | /
CC[C@@]1(O)C(=O)OCc2c1cc1n(c2=O)Cc2cc3ccccc3nc2-1 | -1 | / | / | / | / | /
CCC(C)C1NC(=O)C(NC(=O)C(CC(C)C)N(C)C(=O)C2CCCN2C(=O)C(C)O)C(C)OC(=O)C(Cc2ccc(OC)cc2)N(C)C(=O)C2CCCN2C(=O)C(CC(C)C)NC(=O)[C@H](C)C(=O)[C@H](C(C)C)OC(=O)CC1O (stereo not given in full) | / | -3 | 1 | 102* | 99* | 100*
COCCNC(=O)CN1C(=O)CN=C(c2ccccc2)c2ccccc21 | 1 | 1 | 5 | 0 | / | /
CCC(C)NC(=O)CCC(=O)OC1O[C@H]2OC3(C)CC[C@H]4[C@H](C)CCC(C1C)C24OO3 (stereo not given in full) | / | -1 | 3 | 103* | 97* | 75*
O=c1[nH]c(=S)[nH]c(O)c1N=Nc1ccc(S(=O)(=O)N2CCc3ccccc32)cc1 | 3 | -9 | 5 | -2 | / | /
C[C@]12CC[C@@H](O)CC1=CCC1C2CC[C@@]2(C)C1C[C@@H](F)[C@@H]2O (stereo not given in full) | / | 1 | 0 | -9 | / | /
CC(=O)OC1C(=O)OCC23CCC4(C)OC4C2OC2CC(OC(=O)C=CC=CC(=O)OCCC1C)C3(C)C21CO1 (stereo not given) | / | 0 | 10 | 102* | 99* | 99*
Oc1c(Cl)c(Cl)c(Cl)c(Cl)c1Cl | -3 | 0 | 7 | 98* | 99* | 92*
CCOP(=O)(CCP(=O)(OCC)OCC)OCC.C[CH2][Sn]([Cl])([Cl])[CH2]C | / | 0 | -2 | 91* | 100* | -41
CCN1/C(=C\C=C\C2=[N+](CC)c3ccccc3C2(C)C)C(C)(C)c2ccccc21 | 7 | / | / | 104* | / | /
CC(O)C1C=CC=CC(=O)OC2CC3OC4C5OC5(C)CCC4(COC(=O)C4OC4(C)C(O)CO1)C2(C)C31CO1 (stereo not given) | / | 0 | -8 | 101* | 99* | 97*
CC(C)COC(=O)c1ccccc1C(=O)OCC(C)C | -1 | 0 | -5 | -9 | / | /
O=c1[nH]c(Cl)ccc1CN1CCOCC1 | -1 | -1 | -2 | 1 | / | /
CC(=O)OC1C(O)C(C)OC(OC2C(OC(=O)C3CCC4C(C3)OC3(CC(OC(=O)/C=C/c5ccccc5)C(C)CO3)C43CO3)OC(C)C(O)C2OC(C)=O)C1O (stereo not given) | / | 1 | 4 | 103* | 99* | 99*
C=C1C(=O)O[C@@H]2C[C@@H](C)[C@@H]3C=CC(=O)[C@@]3(C)[C@@H](O)[C@H]12 | 8 | -1 | 2 | 100* | 99* | 54
C#CCCC[C@@H]1OC(=O)CNC(=O)C([C@@H](C)CC)NC(=O)[C@@H]2CCCN2C(=O)C([C@@H](C)CC)OC(=O)[C@H](Cc2ccccc2)N(C)C(=O)[C@H](C(C)C)NC(=O)C1(C)C (stereo not given in full) | / | -1 | 3 | 3 | / | /
COc1cc2nc(CN3CC=C(c4ccccc4)CC3)[nH]c(=O)c2cc1OC | 0 | -1 | 2 | 90* | 99* | 42
CC(=O)c1cn(Cc2ccccc2F)c2ccccc12 | / | -3 | 1 | 83* | 90* | 75*
COc1ccc(OC(=O)N(C)C[C@@H]2OCc3cnnn3CCCC(=O)N([C@@H](C)CO)C[C@@H]2C)cc1 | / | 0 | 1 | 16 | / | /
OC(Cn1c2ccccc2c2ccccc21)C[n+]1cccc2ccccc21 (stereo not given) | 1 | -1 | 9 | 12 | / | /

High-throughput results: PubChem BioAssay, several laboratories
